PG9 binder = small molecules binding HIV-1 gp120 antibody PG9. TR-FRET gp120-PG9 antibody binding. inhibition, % at 6.7 µM. 360,000 compounds, 0.43% hits. AID 624416; in the data active = inhibition above about 8.5%
NR2E3 ag-1 = human photoreceptor-specific nuclear receptor agonism | Q9Y5X4 | CHO-S Gal4-NCOR/VP16-NR2E3 two-hybrid, luciferase | inhibition of corepressor binding, % at 3.98 µM | 360,000 compounds, 0.35% hits;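 active = inhibition above the mean of all tested compounds plus 3 SD, cut at about 70% in these data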;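 also: higher means lower luciferase signal from less NR2E3 corepressor binding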
Target sequence (Q9Y5X4 whole entry, looked up, the tested form may be a part): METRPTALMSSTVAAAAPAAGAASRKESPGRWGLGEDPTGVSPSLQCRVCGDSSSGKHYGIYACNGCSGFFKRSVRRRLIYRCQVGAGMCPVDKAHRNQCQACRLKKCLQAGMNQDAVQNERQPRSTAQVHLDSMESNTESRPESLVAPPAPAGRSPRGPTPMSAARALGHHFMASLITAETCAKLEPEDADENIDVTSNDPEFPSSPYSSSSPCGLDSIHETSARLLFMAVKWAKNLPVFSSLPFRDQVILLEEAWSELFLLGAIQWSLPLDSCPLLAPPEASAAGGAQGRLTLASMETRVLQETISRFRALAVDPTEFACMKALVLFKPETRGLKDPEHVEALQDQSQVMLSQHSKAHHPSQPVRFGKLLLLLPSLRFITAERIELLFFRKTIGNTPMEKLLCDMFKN
SKN-1 block = C. elegans SKN-1 inhibition | C. elegans VP596 Pgst-4::GFP/RFP ratio, acrylamide-induced, 24 h | inhibition, % at 21.8 µM | 360,000 compounds, 0.49% hits;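 active = interference check ratio from 0.5 to 1.5 plus GFP to RFP signal ratio inhibition reaching or exceeding a fixed threshold, cut at about 30% in these data, passing the limit was not always enough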
Rev-erbA mod = modulators of human Rev-erb alpha DNA binding. Rev-erbα–FITC-DNA binding, fluorescence polarization, 90 min. activity, % at 10 µM. 370,000 compounds, 0.79% hits. AID 1259318;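 active = activity above about 14%, limit read from the data; passing the limit was not always enough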
MT1-MMP act inh = blocks activation of human MT1-MMP; 360,000 compounds, 0.061% hits; P50281; HT1080 RFP-PRO-GFP cells, GFP/RFP ratio fluorescence, overnight; percent of plate control window, DMSO zero; GFP/RFP ratio change, % at 20 µM;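 active = GFP/RFP ratio change of at least 30% with cell ATP level not reduced by more than half and red fluorescence within 50% of control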
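Material: RFP-PRO-GFP reporter HT1080 cells. Dosing: single-point 20 µM compound, 1% DMSO. Controls: DMSO and RFP-L50D-GFP cell wells. Timing: cells overnight before dosing, compound overnight, 37 °C, 5% CO2. Measure: GFP/RFP fluorescence ratio.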
NR2E3 ag-2 = NR2E3 (human) agonism; GST-NR2E3/biotin-RetCOR TR-FRET, 1536-well; inhibition of corepressor binding, % at 4.78 µM; 320,000 compounds, 0.12% hits; AID 2300;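 active = percent inhibition above the cutoff of mean plus 3 SD of all tested compounds, set per screening campaign, cut at about 20% in these data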
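Material: NR2E3–RetCOR corepressor complex | Quantity: 1.35 nM GST-tagged NR2E3 final | Schedule: 5 h at 4 °C | Replication: Singlicate compound wells | Reagent: RetCOR corepressor, biotinylated, 7 nM | Controls: Biotin wells as high control, 0.6% DMSO wells as low control | Signal: TR-FRET, Eu(K)-anti-GST donor, streptavidin-D2 acceptor, ex 340, em 617/671 nm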
PG9 bind confirm = confirmation of small molecules binding HIV-1 gp120 antibody PG9. 1,500 compounds, 90% hits. shares compounds with PG9 binder. AID 651571. inhibition, % at 6.7 µM. TR-FRET PG9 antibody binding, biochemical; in the data active = inhibition above about 9%
PGV04 Ab binding = counter-screen for PG9 binders: binding control antibody PGV04. 1,500 compounds, 95% hits. TR-FRET PGV04 antibody-gp120 binding, biochemical. AID 651604. inhibition, % at 6.7 µM. shares compounds with PG9 binder; in the data active = inhibition above about 9.5%
PG9 bind DR = small molecules binding HIV-1 gp120 antibody PG9; AID 651848; shares compounds with PG9 binder; IC50, µM; TR-FRET PG9 antibody-gp120 binding inhibition; 95 tested, under 10 active; in the data active = IC50 below about 10 µM
PGV04 DR counter = counter-screen for PG9 binders: binding to control antibody PGV04; shares compounds with PG9 binder; TR-FRET binding to control antibody PGV04; IC50, µM; 95 compounds, 20% hits
PG126 binding DR = counter-screen for PG9 binders: binding to control antibody PG126. shares compounds with PG9 binder. TR-FRET binding to antibody PG126, counterscreen. IC50, µM. 95 compounds, 20% hits
NR1D1 mod conf = confirmation of modulators of human Rev-erb alpha DNA binding. AID 1259319. shares compounds with Rev-erbA mod. 3,000 compounds, 61% hits. Rev-erb alpha FITC-DNA binding, fluorescence polarization, 90 min. activation, % at 25 µM;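 active = activation at or above a set limit, or at least 3 SD above the negative control mean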
RORg DNA counter = affects RORgamma DNA binding in a Rev-erb alpha counter-screen. shares compounds with Rev-erbA mod. purified RORgamma protein-FITC-DNA binding, fluorescence polarization. IC50, µM. 910 compounds, 8% hits. AID 1259320;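 active = Compounds whose fitted half-maximal concentration for disrupting protein-DNA binding is below 10 micromolar; the record names Rev-erb in its text, so the target is in doubt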
Numbers stand for hits; – = inactive; · = no result given. Rows were chosen to be rich in hits. Some 1.9% of all compounds tested hit in one or more screens of this group. Rule as the data show it, unless noted: active = IC50 below about 9 µM; inactive = the rest.

SMILES	PG9 binder	NR2E3 ag-1	SKN-1 block	Rev-erbA mod	MT1-MMP act inh	NR2E3 ag-2	PG9 bind confirm	PGV04 Ab binding	NR1D1 mod conf	RORg DNA counter	others
OC[C@H]1O[C@H](O[C@]2(CCl)O[C@H](CCl)[C@@H](O)[C@@H]2O)[C@H](O)[C@@H](O)[C@H]1Cl	·	·	·	–	·	·	·	·	·	·
COC(=O)c1cc2c(c3c4cc(OC)ccc4n(S(=O)(=O)c4ccc(OC)cc4)c13)C(=O)N(Cc1ccc(N(C)C)cc1)C2	–	·	·	–	·	·	·	·	·	·
CCc1ccc2c(COC(=O)c3n[nH]c4ccccc34)cc(=O)oc2c1	–	–	–	–	–	–	·	·	·	·
COc1ccc(-c2nc3c(c(=O)[nH]c(=O)n3Cc3ccccc3)n2Cc2ccccc2)cc1	–	–	–	–	–	–	·	·	·	·
CCOc1ccccc1-c1nc(-c2cc3ccc(C)cc3[nH]c2=O)no1	18	–	–	66	–	–	13	27	44	·
Cc1cc(-c2sccc2Br)nc(-n2cccc2)n1	10.9	–	–	49.7	–	·	23.2	31.5	27.3	·
CCCCN1CCCOc2cc(Br)ccc2S1(=O)=O	·	·	·	–	·	·	·	·	·	·
Cc1ccc(NC(=O)Cc2cccc(OC(F)(F)F)c2)c(S(=O)(=O)N2CCOCC2)c1	·	·	·	–	·	·	·	·	·	·
N#Cc1nc(-c2ccc(OCc3ccccc3)cc2)oc1N1CCC(C(N)=O)CC1	9.5	–	–	41	–	–	9.1	16	–	·
Cc1ccc(OCC(=O)Nc2ccc(S(=O)(=O)Nc3ccccn3)cc2)cc1C	50	–	–	29	–	–	41	45	22	·
Cn1c2ccccc2c(=O)c2c(=O)n(Cc3ccccc3)c(-c3ccc(F)cc3)nc21	21	–	–	28	–	–	28	39	30	·
COc1ccc(C(=O)Nc2scc(-c3ccc(Cl)cc3Cl)c2C(N)=O)cc1	9.8	–	–	62.0	–	–	–	19.0	55.6	–
CCCOc1ccc(C(=O)Nc2nc(C)c(Cc3ccc4c(c3)OCO4)s2)cc1	61.4	–	–	128.2	–	–	25.4	31.1	82.8	–
C[C@@H](NC(=O)c1ncn2c1c(=O)[nH]c1ccc(Br)cc12)c1ccccc1	18.3	–	–	131.6	–	·	46.4	53.8	23.1	·
CN1CCN(CCCN2c3ccccc3Sc3ccc(Cl)cc32)CC1	–	–	–	–	–	–	·	·	·	·
CCOc1ccc(-n2c(=O)c3sccc3n(CC(=O)Nc3cccc(OC)c3)c2=O)cc1	24.4	–	–	31.3	–	–	25.6	42.8	27.4	·
COc1cccc(C(=O)Nc2ccc3c(C)cc(=O)oc3c2)c1	9.7	–	–	19.8	–	·	21.0	30.6	–	·
Cc1ccccc1NC(=O)OCCCN1C(=O)CCC12CCC(C)CC2 (stereo unspecified)	·	·	·	–	·	·	·	·	·	·
CCOC(=O)c1sc(Nc2nc(C)cc(C)n2)nc1C	–	–	–	–	–	–	·	·	·	·
